Data on seven molecules can be found in PubChem BioAssay.

Calls of active or inactive are those of the source.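 The calls were made as follows, unless noted: active = NADPH fluorescence slope more negative than the mean of all samples by about 3 SD, 99.7% confidence; inactive = the rest.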

Test [1] in a line: inhibitors of TNFa-induced NFkB p65 translocation, primary screen, imaging, HUVEC, MLSMR starter and 10KST1 sets (AID 438;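 active = inhibition above 20% together with a positive visual image hit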;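 also: compound added about 3h40 before a 20 min TNFalpha stimulation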;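 as to inhibition: signal is the nuclear over cytoplasmic p65 intensity ratio per well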). Particulars: HUVEC TNFa-induced p65 nuclear translocation; cell count: measured here: nuclei count (cytotoxicity indicator), at 2.08 µM; inhibition: at 2 µM, stronger effect = higher value, 0% TNFa-plus-vehicle, 100% no-TNFa wells.
The nature of test [2]: endothelial E-selectin expression blockers – imaging, HUVEC, immunofluorescence, MLSMR starter and 10KST1 sets, primary screen (AID 487;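 active = visually confirmed hit in the image check and inhibition above 20%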;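 as to inhibition: signal is fraction of cell area covered by stained E-selectin grains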;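 as to nuclei count: 100% = median nuclei count of all wells on the same plate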). The conditions noted are these: HUVEC TNFalpha-induced E-selectin immunofluorescence imaging, at 2 µM; inhibition: stronger effect = higher value; nuclei count: measured here: cell number, toxicity.
Test [3] is described as follows: Primary imaging screen for DUSP6 inhibitors that restore phospho-Erk in transfected HeLa cells, chemical complementation (AID 609;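 active = compounds giving at least 50% inhibition in the cell-based MKP-3 phosphatase rescue imaging test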;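 as to inhibition: phospho-Erk level distribution per well compared with pooled transfected vehicle control wells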). Particulars: HeLa MKP-3 transfected, phospho-Erk imaging KS statistic, at 10 µM, cells stimulated with TPA for 15 min.
Test [4] concerns the target Dual specificity protein phosphatase 6 (Homo sapiens) (UniProt Q16828). The description is as above. The conditions noted are these: HeLa MKP-3 transfected, phospho-Erk imaging KS statistic; at 10 µM; stronger effect = higher value; cells stimulated with TPA for 15 min.
Test [5] concerns the target Voltage-gated potassium channel subunit beta-2 (Rattus norvegicus) (UniProt P62483). The experiment in a line: inhibitors of rat Kvbeta2 reductase activity – biochemical, NADPH fluorescence, primary screen (AID 622;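 active = fluorescence slope higher than the sample average by over 3 SD, cut at about -0.22 in these data, passing the limit was not always enough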;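 also: slope of raw intensity against log time taken from 70 to 1610 s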). The conditions noted are these: recombinant KvBeta, 4-cyanobenzaldehyde reduction, at 10 µM, stronger effect = higher value.
Test [6] has the same target. The test is described as follows: enhancers of rat Kvbeta2 NADPH turnover – biochemical, NADPH fluorescence, primary screen (AID 623).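 Also: fluorescence intensity change per second fitted from 20 to 320 s.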 The conditions noted are these: Recombinant KvBeta, NADPH fluorescence decrease slope, 10 min; at 10 µM; stronger effect = lower value.
For test [7], the target named is Muscarinic acetylcholine receptor M4 (Homo sapiens) (UniProt P08173). The test is described as follows: M4-linked GIRK flux change, two-sided – cell-based, HEK293 M4/GIRK, thallium flux, BTC-AM, M4 allosteric agonist project, primary screen (AID 625;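 active = fluorescence slope after compound addition differing from the mean of all tested samples at 99.7% confidence, mostly higher but some lower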;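 also: thallium influx through GIRK channels coupled to M4 in HEK293 cells with BTC-AM dye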). The conditions noted are these: at 10 µM, actives lie on both sides. The gist of the method: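 assay system = HEK293 cells with M4 receptor and GIRK channels | medium = pH 7.3 thallium assay buffer | doses = 10 µM final, single point | timing = cells overnight at 37 °C, BTC-AM loading 1 h, reads 2 min total | signal = BTC-AM fluorescence, 1 Hz kinetic reads | read-out = post-addition slope, 15–24 s, of baseline-normalized fluorescence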

A short description of test [8]: inhibitors of larval lipid processing in zebrafish, primary screen, whole organism, PED6 fluorescence, gall bladder and intestine (AID 686;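 active = a full or partial loss of lipid-probe fluorescence in the fish gall bladder, intestine or both, judged by eye; inactive = no fluorescence loss, or compound toxic to the fish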;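 also: larvae 5 to 7 days old with five fish per well; signal comes from phospholipase A2 cleavage of quenched PED6 carried via bile; overnight exposure to compound and PED6 before scoring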). Particulars: Zebrafish larvae PED6 lipid processing, fluorescence scoring; screened at 20 µM (by protocol). The gist of the method: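 Also added: quenched phospholipase substrate PED6, 100 nM final, ingested by larvae; System: zebrafish larvae, 5-7 d; Quantity: 5 larvae per well; Compound: 20 µM single dose; Schedule: overnight compound and PED6 incubation; Read-out: visual per-well fluorescence inhibition score; Measured by: By-eye fluorescence microscopy; Medium: E3.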

A short description of test [9]: loss of swimming-algae plug formation – whole organism, Chlamydomonas reinhardtii, WT vs cilia-less mutant, absorbance, 96-well, primary screen (AID 463189;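 active = inhibition at or above 50% relative to wild type and mutant plate controls; inactive = inhibition below 50%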;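 also: 0% = wild type cc124 cells in DMSO and 100% = ciliumless bld1 mutant cells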). The conditions noted are these: Chlamydomonas reinhardtii gravitaxis, OD600 absorbance, 2 days; at 10 µM; stronger effect = higher value.
Setting [10] is: measured here: cell density z-score.
The mark [11] stands for this setting: measured here: nuclear c-Myc green intensity z-score.
Setting [12] is: measured here: nuclear pErk red intensity z-score, stronger effect = higher value.

Chain of Muscarinic acetylcholine receptor M4 (Homo sapiens) (P08173 whole entry, looked up): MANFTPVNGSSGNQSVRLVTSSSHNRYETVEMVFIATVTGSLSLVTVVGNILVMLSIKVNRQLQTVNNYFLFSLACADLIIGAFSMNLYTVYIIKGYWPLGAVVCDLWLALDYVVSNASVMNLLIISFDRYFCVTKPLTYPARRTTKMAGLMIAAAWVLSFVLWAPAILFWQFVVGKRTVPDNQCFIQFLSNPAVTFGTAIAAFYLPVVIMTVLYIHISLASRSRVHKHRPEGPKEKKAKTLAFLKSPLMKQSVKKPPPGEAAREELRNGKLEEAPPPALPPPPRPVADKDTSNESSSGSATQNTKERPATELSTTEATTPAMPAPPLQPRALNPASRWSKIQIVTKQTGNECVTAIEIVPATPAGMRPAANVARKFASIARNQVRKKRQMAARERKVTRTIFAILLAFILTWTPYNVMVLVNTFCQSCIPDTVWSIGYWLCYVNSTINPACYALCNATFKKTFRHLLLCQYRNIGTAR
Chain of Dual specificity protein phosphatase 6 (Homo sapiens) (Q16828 whole entry, looked up): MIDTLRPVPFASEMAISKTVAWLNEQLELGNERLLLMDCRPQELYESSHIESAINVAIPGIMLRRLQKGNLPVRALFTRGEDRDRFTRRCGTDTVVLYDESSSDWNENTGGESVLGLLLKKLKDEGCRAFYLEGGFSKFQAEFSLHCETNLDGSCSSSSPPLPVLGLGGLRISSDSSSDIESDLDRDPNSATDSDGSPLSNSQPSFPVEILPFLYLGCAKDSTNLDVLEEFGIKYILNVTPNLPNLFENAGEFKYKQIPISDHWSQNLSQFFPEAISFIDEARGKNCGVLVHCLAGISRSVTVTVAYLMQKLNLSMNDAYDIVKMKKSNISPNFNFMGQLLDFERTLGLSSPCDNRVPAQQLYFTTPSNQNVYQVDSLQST
Chain of Voltage-gated potassium channel subunit beta-2 (Rattus norvegicus) (P62483 whole entry, looked up): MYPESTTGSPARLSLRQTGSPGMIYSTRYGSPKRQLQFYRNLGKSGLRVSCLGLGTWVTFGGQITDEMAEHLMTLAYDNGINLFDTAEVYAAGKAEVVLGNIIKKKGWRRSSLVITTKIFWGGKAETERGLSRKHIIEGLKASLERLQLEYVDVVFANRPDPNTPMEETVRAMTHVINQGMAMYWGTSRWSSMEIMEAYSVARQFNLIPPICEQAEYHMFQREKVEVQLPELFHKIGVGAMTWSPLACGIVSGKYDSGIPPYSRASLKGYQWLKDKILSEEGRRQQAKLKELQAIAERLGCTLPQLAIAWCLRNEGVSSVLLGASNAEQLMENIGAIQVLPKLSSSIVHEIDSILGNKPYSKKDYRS

In general, inhibition refers to the drop in the measured response relative to a control, in per cent. Turning to `Nc1c2c(nc3ccccc13)N(C1CCCCC1)CC2`, the cell count in test [1] amounted to 670. The inhibition in [1] was 21.3% (inactive); in test [2], 7.4% (inactive); in test [4], -15.1% (inactive); in test [9] it was 62.2% (active). The nuclei count in test [2] is 98.7%. In addition, the z-score was -0.086 in [3] (setting [10]), 0.000792 in test [3] (setting [11]) and -0.245 in test [3] (setting [12]). The fluorescence slope in [5] is -0.46 (inactive); in test [7] it was 0.00444 (inactive). Further, the NADPH fluorescence slope in [6] was -2.9e-05 (inactive). Further, in [8], the result was inactive.

With `CCCCCNc1nc(N2CCCC2)c2c(c1C#N)CCN(C)C2`, in test [1], the cell count was determined as 596. Besides, the inhibition in test [1] is 8.1% (inactive); in test [2], -52.3% (inactive); in [4], -9.53% (inactive); in test [9] it was 165% (active). In [2], the nuclei count came out at 146%. Also, the figures for the z-score in [3] (setting [10]), in test [3] (setting [11]) and in test [3] (setting [12]) were -0.626, 0.142 and -0.491, respectively. Further, the fluorescence slope in test [5] is -0.446 (inactive); in [7] it was 0.0037 (inactive). Moreover, in [6], the NADPH fluorescence slope was -8.3e-05 (inactive). For the same molecule, in [8], the call was inactive.

On to `COc1ccc(/C(O)=C2/C(=O)C(=O)N(CCCN(C)C)C2c2ccccc2)cc1Cl` (stereo unspecified), for which the cell count in test [1] worked out at 690. The inhibition in [1] is -2% (inactive); in [2], -71.3% (inactive); in [4], 4.25% (inactive); in test [9] it was 20.4% (inactive). Also, the nuclei count in test [2] came to 159%. Also, the z-score in test [3] (setting [10]) is 0.886; in [3] (setting [11]) it was -1.15; in test [3] (setting [12]), 1.23. Besides, the fluorescence slope is -0.452 (inactive) in test [5] and 0.00499 (inactive) in test [7]. In addition, the NADPH fluorescence slope in test [6] is -6.6e-05 (inactive). Further, the call in test [8] was inactive.

Consider `CN=C(c1ccco1)n1c(=S)nc(-c2ccco2)n(C)c1=S`, for which the cell count in test [1] worked out at 339. For the same molecule, the inhibition in test [1] is -5.2% (inactive); in [2] it was -204% (inactive); in test [4], -2.59% (inactive); in [9], 28.5% (inactive). Moreover, the nuclei count in test [2] worked out at 126%. Moreover, the z-score in test [3] (setting [10]) is 0.329; in [3] (setting [11]) it was -0.895; in [3] (setting [12]) it was -0.461. For the same molecule, the values for the fluorescence slope in test [5] and in [7] were -0.522 (inactive) and 0.00396 (inactive), respectively. In addition, the NADPH fluorescence slope in [6] is -0.000102 (inactive). Further, the call in test [8] was inactive.

Take `Cc1ccc(CNC(=O)c2cc3c(=O)n4ccccc4nc3n(CC3CCCO3)c2=N)cc1` (stereo unspecified): the cell count in test [1] amounted to 542. Moreover, the inhibition in test [1] is -11.9% (inactive); in test [2], -40.3% (inactive); in test [4] it was 2.71% (inactive); in [9] it was 32.5% (inactive). Also, the nuclei count in [2] is 93.4%. For the same molecule, the z-score was -0.636 in test [3] (setting [10]), 0.681 in test [3] (setting [11]) and -1.25 in test [3] (setting [12]). Besides, the fluorescence slope was -0.331 (inactive) in test [5] and -0.000734 (active) in test [7]. In test [6], the NADPH fluorescence slope was -2.1e-05 (inactive). Further, the molecule was called inactive in test [8].

As to `O=C(O)c1ccc(C2CCCCC2)cn1`, the cell count in test [1] amounted to 532. In addition, the inhibition in [1] was 0.5% (inactive); in test [2] it was -129% (inactive); in test [4] it was 3.97% (inactive); in test [9], -1.91% (inactive). For the same molecule, the nuclei count in test [2] came to 197%. Further, the z-score in [3] (setting [10]) is -1.16; in test [3] (setting [11]) it was 0.871; in test [3] (setting [12]), -1.14. Also, the fluorescence slope was -0.444 (inactive) in test [5] and 0.00555 (inactive) in test [7]. For the same molecule, the NADPH fluorescence slope in test [6] is -4.4e-05 (inactive). In addition, in test [8], the molecule was called inactive.

For `CN(C)CCCOC(=O)c1ccc(Cl)cc1Cl`, the cell count in test [1] is 542. Moreover, the inhibition is 0% (inactive) in test [1], -26.6% (inactive) in test [2], -2.59% (inactive) in test [4] and 121% (active) in [9]. In test [2], this molecule registered a nuclei count of 126%. Moreover, the z-score in [3] (setting [10]) was -3.39; in test [3] (setting [11]), 0.341; in test [3] (setting [12]), 0.409. In addition, the figures for the fluorescence slope in test [5] and in test [7] were -0.49 (inactive) and 0.00455 (inactive), respectively. In [6], the NADPH fluorescence slope is -0.0001 (inactive). Further, the molecule was called inactive in test [8].
